21 molecules from ChEMBL document CHEMBL2401699, “4-Amino-7-chloroquinolines: probing ligand efficiency provides botulinum neurotoxin serotype A light chain inhibitors with significant antiprotozoal activity” (J Med Chem, 2013) can be followed below.

Data set [1] is described as follows: Selectivity index, ratio of IC50 for human HepG2 cells to IC50 for Plasmodium falciparum D2. Type of data set: toxicity, cell-based. The settings on record: read-out: Ratio IC50.
Data set [2] is described as follows: Selectivity index, ratio of IC50 for human HepG2 cells to IC50 for Plasmodium falciparum TM91C235. Type of data set: toxicity, cell-based. The settings on record: read-out: Ratio IC50.
Data set [3] is described as follows: Selectivity index, ratio of IC50 for human HepG2 cells to IC50 for Plasmodium falciparum W2. Format: toxicity, cell-based. The settings on record: read-out: Ratio IC50.
Data set [4] concerns Plasmodium falciparum. The data set can be described thus: Antimalarial activity against multi drug resistant Plasmodium falciparum TM91C235 after 72 hrs by MSF assay. Type of data set: functional, organism-based. The settings on record: TM91C235, 72 h.
Data set [5] concerns the target Botulinum neurotoxin type A (Clostridium botulinum) (UniProt P0DPI0). The data set can be described thus: Inhibition of Clostridium botulinum recombinant BoNT/A light chain at […] by reverse-phase HPLC analysis. The method, boiled down:
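Recombinant BoNT/A light chain was tested with a synthetic SNAP-25 187–203 peptide substrate (N-acetylated, C-aminated). The mix held 40 mM HEPES-0.05% Tween pH 7.3, 0.5 mg/ml BSA, 1 mM DTT, excess zinc and 20 µM inhibitor, at 37 °C, quenched with TFA. Cleaved and uncleaved peptide were separated by reverse-phase HPLC, and peak areas gave reaction rates and % inhibition.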

Data set [6] relates to Plasmodium falciparum. The data set can be described thus: Antimalarial activity against chloroquine-resistant Plasmodium falciparum W2 after 72 hrs by MSF assay. Format: functional, organism-based. The settings on record: W2, 72 h.
For data set [7], the system named is Plasmodium falciparum. The data set can be described thus: Antimalarial activity against chloroquine-sensitive Plasmodium falciparum D6 after 72 hrs by MSF assay. Type of data set: functional, organism-based. The settings on record: D6, 72 h.
Data set [8] concerns Liver microsomes. The data set is described as follows: (§1) Half life in human liver microsomes at 10 uM by LC-MS/MS analysis. The settings on record: microsomes, 10 µM. Format: ADME, Microsome. (Liver microsomes are vesicles of endoplasmic reticulum, rich in cytochrome P450 enzymes.)
Data set [9] deals with HepG2. The data set can be described thus: Cytotoxicity against human HepG2 cells after 48 hrs by MTT assay. Format: cell-based. The settings on record: HepG2, 48 h.
Data set [10] deals with Liver. The data set is described as follows: (§2) Half life in mouse liver microsomes at 10 uM by LC-MS/MS analysis. Type of data set: ADME, Microsome. The settings on record: microsomes, 10 µM.
A short description of data set [11]: as §1. Format: ADME, Microsome. The settings on record: liver microsomes.
Data set [12] is described as follows: as §2. Type of data set: ADME, Microsome. The settings on record: liver microsomes.
Data set [13] has as its system Plasmodium falciparum. The data set is described as follows: Ratio of mefloquine IC50 to compound IC50 against Plasmodium falciparum TM91C235. Format: functional.
Data set [14] deals with Plasmodium falciparum. The data set is described as follows: Antimalarial activity against multidrug-resistant Plasmodium falciparum TM90C2A after 72 hrs by MSF assay. Format: functional, organism-based. Put shortly: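 P. falciparum cultures at late-ring or early-trophozoite stage, 0.3% starting parasitemia and 2% hematocrit, were grown in plates predosed with quadruplicate 12-point two-fold dilutions in DMSO (final […]). Incubation was 72 h at 37 °C in 5% CO2/5% O2/90% N2. Lysis buffer with SYBR Green I (final 10x) was added, then 24 h dark at room temperature and fluorescence read. IC50/IC90 came from sigmoidal variable-slope nonlinear regression.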

Data set [15] concerns Plasmodium falciparum. The data set is described as follows: Antimalarial activity against multidrug-resistant Plasmodium falciparum TM90C2B after 72 hrs by MSF assay. Type of data set: functional, organism-based.

Botulinum neurotoxin type A (Clostridium botulinum), sequence (P0DPI0 2-448 limits assumed): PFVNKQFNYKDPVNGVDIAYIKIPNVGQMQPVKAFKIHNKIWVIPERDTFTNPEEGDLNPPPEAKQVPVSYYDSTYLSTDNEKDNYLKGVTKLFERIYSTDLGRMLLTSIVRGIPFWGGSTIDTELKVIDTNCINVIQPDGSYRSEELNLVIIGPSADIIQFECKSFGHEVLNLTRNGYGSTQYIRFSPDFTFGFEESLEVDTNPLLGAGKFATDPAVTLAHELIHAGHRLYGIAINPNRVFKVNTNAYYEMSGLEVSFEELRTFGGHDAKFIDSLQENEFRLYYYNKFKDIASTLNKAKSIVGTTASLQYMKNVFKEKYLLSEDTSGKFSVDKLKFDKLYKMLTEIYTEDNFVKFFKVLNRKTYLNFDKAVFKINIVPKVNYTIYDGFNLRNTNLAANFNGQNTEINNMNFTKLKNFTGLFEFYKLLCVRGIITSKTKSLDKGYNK

As for `Clc1ccc2c(NCCCNCc3cnccc3Cl)ccnc2c1`, the selectivity ratio in [1] was 146; in data set [2], 121; in [3] it was 52. Also, the IC50 (usually the concentration that gives 50% inhibition) in [4] came out at 31 nM; in data set [6] it was 73 nM; in data set [7], 25.7 nM; in data set [9], 3760 nM. The inhibition (in general, the change of the read-out against control, counted positive when it falls) in data set [5] came out at 35.9%. Further, the t1/2 was 0.267 h in data set [8] and 0.317 h in data set [10].

In the case of `Clc1ccc2c(NCCCNCc3cccnc3)ccnc2c1`, the selectivity ratio was determined as 317 in [2] and 90 in data set [3]. Also, the values for the concentration for half-maximal inhibition (IC50) in data set [4], in data set [6] and in [9] were 73.4 nM, 260 nM and 23300 nM, respectively. Besides, the inhibition in data set [5] was determined as 39.9%. The half-life at 10 µM in data set [11] and in [12] was 1 h each time.

`COc1ccncc1CNCCCNc1ccnc2cc(Cl)ccc12`: the figures for the selectivity ratio in data set [1], in data set [2] and in [3] were 1040, 93 and 57, respectively. Further, the concentration for half-maximal inhibition (IC50) in data set [4] amounted to 53.2 nM; in data set [6] it was 86.9 nM; in data set [7] it was 4.76 nM; in data set [9], 4970 nM. The inhibition in data set [5] is 43.2%. Moreover, the half-life at 10 µM in data set [11] and in [12] was 1 h each time.

`COc1ccc(CNCCNc2ccnc3cc(Cl)ccc23)cc1`: the selectivity ratio turned out to be 1810 in data set [1], 362 in [2] and 406 in data set [3]. Also, the half-maximal inhibitory concentration (IC50) in data set [4] worked out at 16.1 nM; in data set [6] it was 14.3 nM; in [7], 3.22 nM; in [9], 5820 nM. Besides, in [13], the “Ratio IC50” value worked out at 4. For the same molecule, the inhibition in data set [5] was determined as 18%. The t1/2 in data set [8] amounted to 0.45 h; in data set [10], 0.1 h.

For `Fc1ccc(CNCCNc2ccnc3cc(Cl)ccc23)cc1`, the selectivity ratio in data set [1] was 608; in [2], 291; in [3] it was 350. Besides, the half-inhibitory concentration (IC50) was determined as 55.2 nM in data set [4], 45.8 nM in data set [6], 26.4 nM in [7] and 16000 nM in data set [9]. For the same molecule, the inhibition in [5] came out at 68%.

Turning to `Clc1ccc2c(NCCNCc3cccnc3)ccnc2c1`, the selectivity ratio was found to be 1800 in [1], 882 in data set [2] and 426 in data set [3]. Moreover, the IC50 in data set [4] turned out to be 109 nM; in [6], 225 nM; in [7], 53.4 nM; in data set [9] it was 95900 nM. Moreover, the inhibition in data set [5] amounted to 25%.

On to `Clc1ccc2c(NCCCNCc3ccccc3)ccnc2c1`, for which the values for the selectivity ratio in data set [1], in data set [2] and in data set [3] were 169, 73 and 56, respectively. The IC50 came to 39.9 nM in data set [4], 52.2 nM in [6], 17.2 nM in data set [7] and 2910 nM in [9]. For the same molecule, the inhibition in data set [5] was 51.8%. Moreover, the half-life at 10 µM in [11] and in data set [12] was 1 h in each case.

On to `Clc1ccc2c(NCCNCc3ccncc3)ccnc2c1`, for which the selectivity ratio in [1] came out at 2530; in [2], 752; in [3], 409. In addition, the IC50 in data set [4] amounted to 204 nM; in data set [6], 375 nM; in data set [7], 60.7 nM; in data set [9], 153000 nM. Besides, the inhibition in [5] amounted to 24%.

For the molecule `Clc1ccc2c(NCCNCc3ccccc3)ccnc2c1`, the IC50 in data set [14] came to 9.94 nM; in data set [4], 7.38 nM; in data set [6] it was 10.9 nM; in [7], 6.41 nM; in data set [15], 9.3 nM; in data set [9], 19400 nM. Besides, the values for the IC90 in data set [4], in data set [7] and in [15] were 9.3 nM, 9.62 nM and 12.5 nM, respectively. Moreover, the inhibition in data set [5] is 52%. For the same molecule, the half-life (usually the time in which the quantity being followed falls by half) at 10 µM in [11] came to 1 h. In data set [10], the t1/2 is 0.383 h.

As for `Clc1ccc2c(NCCNCc3cnccc3Cl)ccnc2c1`, the figures for the selectivity ratio in [1], in [2] and in data set [3] were 102, 78 and 46, respectively. The IC50 in data set [4] came out at 83.3 nM; in data set [6], 141 nM; in data set [7], 63.8 nM; in data set [9], 6500 nM. Further, the inhibition in data set [5] amounted to 23%. The t1/2 was 0.167 h in data set [8] and 0.617 h in data set [10].

For `CCN(CC)CCCC(C)Nc1ccnc2cc(Cl)ccc12` (centres undefined) [CHLOROQUINE PHOSPHATE], the 90% effect concentration (IC90) (usually the point of the concentration-response curve where the effect stands at 90%) in data set [4] turned out to be 476 nM; in data set [6], 942 nM; in data set [7], 19.2 nM; in data set [15] it was 602 nM. The inhibition in data set [5] worked out at 7%.

Regarding `CC(C)(C)c1ccc(CNCCNc2ccnc3cc(Cl)ccc23)cc1`, the selectivity ratio in data set [1] was found to be 429; in [2] it was 419; in [3], 245. For the same molecule, the IC50 in [4] was 24.7 nM; in data set [6] it was 42.4 nM; in [7], 24.2 nM; in [9], 10400 nM. Besides, in [5], the inhibition was found to be 47%.

As for `COc1ccc(CNCCCNc2ccnc3cc(Cl)ccc23)cc1`, the selectivity ratio was found to be 778 in data set [1], 95 in data set [2] and 86 in data set [3]. Moreover, the IC50 in [4] was found to be 50.6 nM; in data set [6], 56.2 nM; in data set [7], 6.18 nM; in [9], 4810 nM. Besides, the inhibition in [5] stood at 14%. Further, the t1/2 amounted to 1 h in [8] and 0.3 h in [10].

On to `COc1ccncc1CNCCNc1ccnc2cc(Cl)ccc12`, for which the concentration for half-maximal inhibition (IC50) was determined as 7.29 nM in data set [4] and 19 nM in data set [6]. Also, the inhibition in [5] turned out to be 19%. The t1/2 in [8] was 0.633 h; in [10], 0.383 h.

As to `CC(C)(C)c1ccc(CNCCCNc2ccnc3cc(Cl)ccc23)cc1`, the selectivity ratio was 100 in [1], 68 in data set [2] and 45 in data set [3]. In addition, the concentration for half-maximal inhibition (IC50) in data set [4] is 31.9 nM; in [6], 48.4 nM; in data set [7], 21.7 nM; in [9], 2170 nM. The inhibition in [5] amounted to 50.3%.

In the case of `Clc1ccc2c(NCCNCc3ccc(Br)cc3)ccnc2c1`, the selectivity ratio in data set [1] came out at 1610; in data set [2], 660; in [3] it was 695. Also, the half-inhibitory concentration (IC50) in data set [4] came out at 9.98 nM; in data set [6], 9.47 nM; in [7] it was 4.1 nM; in [9] it was 6580 nM. Besides, in data set [13], the “Ratio IC50” value was 4. For the same molecule, in data set [5], the inhibition is 69%. The half-life at 10 µM in [11] and in data set [12] was 1 h each time.

As for `Clc1ccc2c(NCCCNCc3ccncc3)ccnc2c1`, the selectivity ratio in [1] is 4150; in [2], 469; in data set [3] it was 176. The half-maximal inhibitory concentration (IC50) turned out to be 76.4 nM in data set [4], 204 nM in data set [6], 8.65 nM in data set [7] and 35900 nM in data set [9]. In addition, the inhibition in data set [5] amounted to 42.3%. Further, the t1/2 in data set [8] and in data set [10] was 0.15 h throughout.

Turning to `C[C@@H]1CC[C@H]2[C@@H](C)C(=O)O[C@@H]3O[C@@]4(C)CC[C@@H]1[C@]32OO4` [ARTEMISININ], the values for the IC50 in data set [4], in [6] and in [7] were 13 nM, 6.7 nM and 9 nM, respectively.

On to `Clc1ccc2c(NCCCNCc3ccc(Br)cc3)ccnc2c1`, for which the half-inhibitory concentration (IC50) in data set [14] turned out to be 7.16 nM; in data set [4] it was 6.18 nM; in data set [6] it was 5.93 nM; in data set [7], 3.95 nM; in data set [15], 7.91 nM; in [9], 4950 nM. Moreover, the 90% effect concentration (IC90) in [4] turned out to be 7.66 nM; in [6], 7.41 nM; in [7] it was 4.45 nM; in data set [15], 12.1 nM. The inhibition in data set [5] was 68%. For the same molecule, the half-life at 10 µM in data set [11] and in [12] was 1 h in each case.

With `Fc1ccc(CNCCCNc2ccnc3cc(Cl)ccc23)cc1`, the selectivity ratio in data set [1] was 415; in [2] it was 185; in data set [3], 110. The IC50 in [4] amounted to 29.4 nM; in data set [6] it was 49.4 nM; in data set [7], 13.1 nM; in [9], 5430 nM. The inhibition in data set [5] came to 50.1%.

Molecule `O[C@@H](c1cc(C(F)(F)F)nc2c(C(F)(F)F)cccc12)[C@H]1CCCCN1` (racemic) had an IC50 in data set [14] of 51.1 nM. In addition, the inhibition in [5] came to 28%. Further, the IC90 in data set [7] was 43.6 nM.
